target: 5-hydroxytryptamine receptor 6 (Homo sapiens, UniProt P50406); assay: Binding affinity against h5-HT6 receptor transiently expressed in HEK293 cells; format: cell-based
In short: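 Harvested transfected cells 72 h post-transfection (medium changed at 24 h; dialyzed serum added 24 h later to remove 5-HT), washed in PBS pH 7.40, stored frozen at -80 °C. Competition binding at room temperature, 90 min, in 50 mM Tris-Cl, 10 mM MgCl2, 0.1 mM EDTA pH 7.40 with [3H]LSD 1 nM final; 10 µM clozapine defines nonspecific binding.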

Chain of 5-hydroxytryptamine receptor 6 (P50406 whole entry): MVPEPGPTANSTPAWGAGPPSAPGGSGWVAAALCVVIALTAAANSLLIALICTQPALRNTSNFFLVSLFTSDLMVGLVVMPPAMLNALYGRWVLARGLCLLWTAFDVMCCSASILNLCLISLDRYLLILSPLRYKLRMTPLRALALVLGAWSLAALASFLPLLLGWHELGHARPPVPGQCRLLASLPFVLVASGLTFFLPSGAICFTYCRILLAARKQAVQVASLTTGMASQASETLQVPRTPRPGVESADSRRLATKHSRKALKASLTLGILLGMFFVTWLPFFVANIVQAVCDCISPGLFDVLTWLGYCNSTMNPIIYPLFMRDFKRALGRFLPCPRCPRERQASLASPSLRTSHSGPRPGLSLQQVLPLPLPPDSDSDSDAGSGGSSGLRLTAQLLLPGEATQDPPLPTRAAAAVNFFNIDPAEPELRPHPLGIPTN

Question: With CN1CCC[C@@H]1Cc1cn(S(=O)(=O)c2ccccc2)c2ccccc12 as the molecule, how does the Ki read?
Answer: Its Ki is 0.3 nM.

Question: O=S(=O)(c1ccccc1)n1cc(C[C@@H]2CCCN2)c2ccccc21 was tested. Which Ki did it give?
Answer: Its Ki is 46 nM.

Question: With O=S(=O)(c1ccccc1)n1cc(C[C@H]2CCCN2)c2ccccc21 as the molecule, how does the Ki read?
Answer: The Ki was 7.8 nM.

Question: CN1CCC[C@@H]1Cn1cc(Cc2ccccc2)c2ccccc21 was tested. Which Ki did it give?
Answer: Its Ki is 9.9 nM.

Question: How did the Ki turn out when CN1CCC[C@H]1Cc1cn(S(=O)(=O)c2ccccc2)c2ccccc12 was run?
Answer: The Ki was 1.7 nM.

Question: For CN1CCC[C@H]1Cn1cc(Cc2ccccc2)c2ccccc21, which Ki is on record?
Answer: Its Ki is 29 nM.

Question: c1ccc2c(C[C@@H]3CCCN3)c[nH]c2c1 was tested. Which Ki did it give?
Answer: The Ki was 2400 nM.

Question: CN1CCC[C@@H]1Cc1c[nH]c2ccccc12 was tested. Which Ki did it give?
Answer: Its Ki is 640 nM.

Question: Which Ki does the source give for c1ccc2c(C[C@H]3CCCN3)c[nH]c2c1 here?
Answer: Its Ki is 60 nM.

Question: How did the Ki turn out when CN1CCC[C@H]1Cc1c[nH]c2ccccc12 was run?
Answer: The Ki was 9.1 nM.

Question: With CN(C)CCc1cn(S(=O)(=O)c2ccccc2)c2ccccc12 as the molecule, how does the Ki read?
Answer: Its Ki is 4 nM.

Reference: ChEMBL document CHEMBL1139582, “Interaction of chiral MS-245 analogs at h5-HT6 receptors” (Bioorg Med Chem Lett, 2005)
